RAD54 inh = RAD54 (human) branch migration inhibition. RAD54 Holliday junction branch migration, FAM/BHQ fluorescence. Q92698. inhibition, % at 10.4 µM. 360,000 tested, 0.14% active;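 active means mean normalized replicate activity at least 40 and at least half of replicates scoring 40 or more; inconclusive means only one of the two criteria met; inactive means mean below 40 and under half of replicates reaching 40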;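 further: 0% = median of neutral control wells and 100% = median of positive control wells; inhibitors cause a drop in the FAM fluorescence signal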
Apaf1 inhib = human Apaf-1 inhibition | O14727 | AID 489030 | reconstituted apoptosome caspase-3 activity, DEVD-Rh110 fluorescence | 330,000 tested, 0.71% active | inhibition, % at 20 µM; active means inhibition of at least 40% at 20 µM;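 further: plate controls were DMSO wells for no effect and DEVD-CHO caspase inhibitor wells for full effect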
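Medium: Hepes buffer, pH 7.5 / System: biochemical Apaf-1 apoptosome reconstitution / Measured by: Rh110 fluorescence, excitation 480 nm, emission 540 nm / Times: compound with Apaf-1, dATP, procaspase-3 30 min, then 50 min reaction, room temperature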
FID counter = displaces DNA intercalator in HCV helicase counter-screen. DNA fluorescent intercalator displacement, fluorescence. inhibition, % at 7.9 µM. 290,000 tested, 0.17% active; in the data active means inhibition above about 37%;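 further: 0% = vehicle and 100% = reference compound; higher means more ethidium bromide displaced from hairpin DNA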
RAD52 anneal inh = inhibitors of human RAD52 DNA annealing | P43351 | recombinant RAD52 DNA annealing, FRET fluorescence | inhibition, % at 18.7 µM | 360,000 tested, 0.46% active;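 active means every replicate showing at least 50% inhibition; inconclusive means mean inhibition at least 50% but not in every replicate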
Target sequence (P43351 whole entry, looked up): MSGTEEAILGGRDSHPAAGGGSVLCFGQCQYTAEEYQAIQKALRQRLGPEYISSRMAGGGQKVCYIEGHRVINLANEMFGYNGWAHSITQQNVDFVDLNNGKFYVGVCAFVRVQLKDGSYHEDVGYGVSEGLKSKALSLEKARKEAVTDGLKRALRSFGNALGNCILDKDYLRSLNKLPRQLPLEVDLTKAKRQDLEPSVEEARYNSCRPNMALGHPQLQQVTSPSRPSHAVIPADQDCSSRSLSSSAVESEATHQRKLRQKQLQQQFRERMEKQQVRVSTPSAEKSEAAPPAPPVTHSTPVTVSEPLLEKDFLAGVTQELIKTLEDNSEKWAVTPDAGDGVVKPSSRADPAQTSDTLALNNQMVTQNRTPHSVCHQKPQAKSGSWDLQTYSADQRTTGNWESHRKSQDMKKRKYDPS
Neddylation inh = cullin neddylation inhibition; P61081+Q13564; TR-FRET cullin neddylation, biochemical; calls only at 25 µM; 360,000 tested, 0.58% active; in the data active means inhibition above about 36%
UBC13 polyUb = blocks human UBC13 polyubiquitin chain formation | P61088 | TR-FRET | inhibition, % at 20 µM | 330,000 tested, 0.47% active; in the data active means inhibition above about 45%, passing the limit was not always enough; inconclusive means no clear call, values can overlap the other calls
Target sequence (P61088 whole entry, looked up): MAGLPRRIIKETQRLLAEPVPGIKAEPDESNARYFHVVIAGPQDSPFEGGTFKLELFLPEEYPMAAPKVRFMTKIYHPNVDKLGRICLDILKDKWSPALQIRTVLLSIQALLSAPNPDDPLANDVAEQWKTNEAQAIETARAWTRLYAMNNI
Rad54 DNA ctr = binds DNA, flagging false Rad54 inhibitor hits; shares compounds with RAD54 inh; Acridine orange-DNA displacement, fluorescence polarization, 20 min; AC50, µM (doses to about 35 µM), for inactives: top-dose activity change, negative = DNA binding; 460 tested, 8% active;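 active means signal drop giving an AC50 within twice the top valid tested concentration of each sample, actives reach about 35 µM in these data; inactive means activity opposite to expected, plus the rest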;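 further: polarization loss reports compound binding to salmon sperm DNA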
Active calls of the source: *; i = inactive; ? = inconclusive; / = no result shown. This is a sample that favours compounds with a hit; in the whole collection about 1.6% have one here.

SMILES	RAD54 inh	Apaf1 inhib	FID counter	RAD52 anneal inh	Neddylation inh	UBC13 polyUb	Rad54 DNA ctr
COCCOC(=O)c1c(C)n(C)c2ccc(OC(=O)c3c(OC)cccc3OC)cc12	-5.4	17.8	-45.5	-2.2	i	7.9	/
CC(=O)Nc1cc(-c2ccc(C(=O)N3CCOCC3)cc2)cn2c(-c3ccc(F)c(Cl)c3)cnc12	-0.8	/	/	-13.0	i	/	/
Cc1[nH]ccc2c1[nH]c1cc(=O)ccc12	68.4*	-2.3	8.8	41.5	/	18.1	-12.2%
Cc1ccc2nc3c(c(N)c2c1)CCN3c1ccccc1	52.6*	17.4	14.6	/	i	?	-13.0%
CCc1ccccc1NC(=S)NNC(=O)c1ccccc1Cl	4.1	0.4	-5.9	-16.3	i	-7.6	/
CCNC(=O)c1cc2c(=O)n3cccc(C)c3nc2n(CCc2ccccc2)c1=N	50.3*	1.2	-3.1	/	i	1.5	0.0%
COc1ccc(CCn2c(=N)c(C(=O)NCCN3CCOCC3)cc3c(=O)n4cccc(C)c4nc32)cc1OC	77.3*	-1.4	56.2*	37.1	i	-9.2	-4.4%
CCOc1ccc2nc(C)cc(Nc3ccc4c(c3)OCCO4)c2c1	58.1*	-3.1	16.4	/	i	15.0	-10.6%
C[C@@H]1CN([C@H](C)CO)S(=O)(=O)c2ccc(C3=CCCCC3)cc2O[C@@H]1CN(C)C(=O)c1ccccc1	-7.3	/	/	-6.8	/	/	/
CC(C)CSc1ncc(-c2cccc(C(F)(F)F)c2)cn1	?	17.1	2.6	/	i	0.8	-12.9%
COc1ccc(Cl)c2sc(N(CCN(C)C)C(=O)C3=COCCO3)nc12	?	/	/	36.9	i	/	3.1%
CCS(=O)(=O)N1CC(=O)N2[C@H](CO)[C@@H](c3ccc(-c4ccccc4F)cc3)[C@H]2C1	/	/	/	-41.3	/	/	/
OCCNc1nc(Nc2ccc(O)cc2)nc2ccccc12	52.3*	11.8	4.5	47.5	i	7.3	7.8%
N#Cc1c(N)nc(SCc2ccncc2)c(C#N)c1-c1cccs1	-25.6	13.9	0.8	/	i	25.5	/
COC(=O)C[C@@H]1CC[C@H]2[C@H](COc3ccc(NC(=O)c4ccccc4OC)cc3C(=O)N2C)O1	-0.8	/	/	/	/	/	/
CCCCN(CC)CCNC(=O)c1cc2c(=O)[nH]c3ccc(C)cc3c2s1	?	17.5	12.7	21.6	/	33.8	-20.0%
CCCC(=O)Nc1ccc2nc(SCC(=O)N3CCCC3)sc2c1	/	-23.0	-18.7	-1.3	i	-15.0	/
CSCCC(NC(=O)c1ccccc1Br)C(=O)NCC(C)(C)N1CCOCC1 (stereo not given)	-5.1	9.6	/	2.3	i	-6.7	/
O=C(O)c1cccc2c1C(=O)c1ccccc1C2=O	8.9	3.3	1.1	5.0	i	-6.2	/
COc1ccc2sc(N(CCN(C)C)C(=O)c3cc(Cl)sc3Cl)nc2c1	/	-17.6	3.2	5.8	i	17.9	/
OCCN1CCN(c2ncnc3c2sc2nc(N4CCOCC4)c4c(c23)CCC4)CC1	53.1*	2.6	-1.0	15.4	/	33.1	-8.2%
COc1ccc2c3c([nH]c2c1)[C@@H](CO)N(C(C)=O)CC31CN(S(=O)(=O)c2ccccc2)C1	/	/	/	3.4	/	/	/
Cc1cc(Nc2ccc3c(c2)OCCO3)c2cccc(C)c2n1	64.5*	-5.1	5.8	/	i	15.9	9.4%
COc1ccc(NC(=O)N2C[C@@H]3[C@H](c4ccccc42)[C@@H](CO)N3Cc2ccccn2)cc1	-0.7	/	/	-30.8	/	/	/
COc1ccccc1/C=C/C(=O)OCC(=O)NCCC1=CCCCC1	-1.2	15.3	-29.4	-16.9	i	12.2	/
SMILES	RAD54 inh	Apaf1 inhib	FID counter	RAD52 anneal inh	Neddylation inh	UBC13 polyUb	Rad54 DNA ctr
Nc1c(C(=O)NCCN2CCOCC2)c2nc3ccccc3nc2n1-c1ccccc1	52.2*	7.1	5.8	/	/	1.2	1.4%
CN1CCN(c2nc(-c3cccs3)nc3ccccc23)CC1	71.2*	9.7	18.5	7.6	i	-17.6	-9.5%
N#Cc1ncc(-c2ccc3c(c2)OCCOCCOCCOCCOCCO3)nc1C#N	2.0	4.0	-7.4	/	i	-7.2	/
COc1ccc(/C=N/NC(=O)CCn2cnc3ccccc32)cc1	-1.9	-4.3	-12.7	-8.7	i	-7.0	/
O=C(C1CC1)N1C[C@H]2[C@@H](c3ccccc31)[C@@H](CO)N2Cc1ccccc1Cl	6.6	/	/	-29.2	/	/	/
CCCN(CCC)c1nc(-c2ccccn2)nc2ccccc12	89.6*	7.3	5.2	45.4	i	-2.5	-15.0%
O=C(NCc1cccs1)c1cnn2cccnc12	2.6	-1.3	-1.9	-0.5	i	25.1	/
CN1CCN(c2nc(-c3ccncc3)nc3ccccc23)CC1	86.9*	-5.3	24.0	/	i	-4.4	-11.5%
COc1cc(C=NNC(=O)c2ccccc2NS(=O)(=O)c2cccs2)cc(OC)c1O	-3.0	-0.7	/	-3.1	i	-20.7	/
COc1cc(/C=N\NC(=O)C2COc3ccccc3O2)cc(OC)c1O (stereo not given)	-1.8	-25.4	-12.5	-11.4	i	11.8	/
O=C(O)C[C@@H]1C[C@@H]2c3cc(NC(=O)Nc4ccc(C(F)(F)F)cc4)ccc3O[C@@H]2[C@H](CO)O1	-2.4	/	/	-2.2	/	/	/
CC1CCN(CCCNC(=O)c2cc3c(Cl)nc4ccccc4c3s2)CC1	89.4*	19.3	20.1	49.7	i	5.7	-20.2%
Cc1cc(NCCCN(C)C)n2c(nc3ccccc32)c1C#N	69.5*	-0.7	26.9	45.7	/	3.2	-13.5%
C[C@H]1CN([C@@H](C)CO)C(=O)Cc2cc(NC(=O)Nc3ccc(C(F)(F)F)cc3)ccc2O[C@H]1CN(C)S(=O)(=O)c1ccccc1	-0.1	/	/	25.6	/	/	/
OCCN1CCN(c2nc(-c3ccccc3O)nc3ccccc23)CC1	73.3*	5.1	26.1	30.4	i	5.1	5.4%
CN(C)CCN(C(=O)c1ccco1)c1nc2cc3c(cc2s1)OCCO3	64.1*	-3.2	8.6	44.2	i	2.1	2.1%
COc1cccc(OCC(O)CN2CCN(C)CC2)c1 (stereo not given)	-2.4	-4.1	1.2	-6.5	i	0.2	/
CC(C)NC(=O)Nc1ccc2c(c1)CC(=O)N([C@H](C)CO)C[C@@H](C)[C@H](CN(C)C)O2	-0.9	/	/	6.7	/	/	/
Cc1ccc2nc(C)cc(Nc3ccc4c(c3)OCCO4)c2c1	59.8*	4.0	-0.7	/	i	6.9	-9.1%
CCOC(=O)c1cc(-c2ccncc2)nc2c1c(C)nn2-c1ccccn1	65.2*	18.8	-26.5	/	i	3.4	-8.4%
Cc1c(-c2cc(Br)ccc2O)nc2cc3c(cc2c1C)OCO3	?	15.9	-5.9	-20.8	i	-11.7	-23.5%
CCN1CCN(CCCNC(=O)c2cc3c(=O)[nH]c4ccccc4c3s2)CC1	51.9*	0.8	15.2	/	/	23.1	-16.7%
C=CCOc1c(CNc2ccc3[nH]c(=O)[nH]c3c2)cccc1OC	/	-5.1	-5.8	-4.5	i	-17.7	/

Screening data deposited in PubChem by several laboratories.
